Columns and labels:
[1] = system: naive CD8+ T cells derived from HD-PBMCs; assay type: cell-based, human; conditions: for CD8+ T-cell induction by AKF9 variants, in words: seven HD-PBMCs, cocktail of AKF9 variants along with the WT, tetramer staining; for immunogenicity (CD8+ T-cell induction), in words: six HD-PBMCs, cocktail of four natural HLA-A24 neoantigens
[2] = system: HLA-A24 on T2-A24 cells; experiment: Peptide-HLA class I stability assay; assay type: binding, human; conditions: peptide 0.3 to 3 µM
How it was run: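 TAP-deficient T2-A24 cells were pre-cultured overnight at 25°C. Cells were pulsed with mutant or WT peptide (0.3–3 µM) for 1 h at 25°C, then 3 h at 37°C. Surface HLA-A24 was stained with anti-HLA-A24 (C7709A2) and goat anti-mouse IgG-FITC, then read by flow cytometry. ΔMFI = MFI with peptide minus MFI without. Known HLA-A24 binder and non-binder peptides were controls. Comparison at 1 µM, SEM (n = 3), two-tailed t-test.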

[3] = system: neoantigen-reactive CD8+ T-cell clones; experiment: IFNγ ELISpot assay of neoantigen-reactive CD8+ T-cell clones; assay type: cell-based, human; conditions: T2-A24 pulsed with 20 µM peptide, 24 h 37°C
How it was run: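 Clones came from single tetramer-positive CD8+ cells sorted and expanded with irradiated allogeneic feeders, 5 μg/mL PHA and 100 IU/mL IL-2. T2-A24 cells were pre-incubated with 20 µM mutant or WT peptide for 2 h at 25°C. Spots were detected with 2 µg/mL biotinylated anti-IFNγ, streptavidin-HRP and AEC substrate.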

Sequence	CD8+ T-cell induction by AKF9 variants, in words [1]	immunogenicity (CD8+ T-cell induction), in words [1]	other results
AYLEAIHDF [ADF9]	increased the frequency		
AYLEAIHHF [AHF9]	increased the frequency		
AYLEAIHKF [AKF9]	increased the frequency	immunogenic	number of HDs with CD8+ T-cell response ([1]; of six HD-PBMCs, response = ≥ 4-fold increase with ≥ 0.1% tetramer+ CD8+ cells): three; effect of the mutation on pHLA I stability versus wild-type peptide [2]: unaltered
AYLEAIHNF [ANF9]			recognition by ADF9-reactive CD8+ T-cell clones (D1-D5), IFNγ ELISpot [3]: three of the five clones
AYLEAIHYF [AYF9]	increased the frequency		
HYAALRELI [HI9]		failed to induce T-cell responses	
TLPEEFHEF [TEF9]		immunogenic	effect of the mutation on pHLA I stability versus wild-type peptide [2]: increased
VYVAKLHDI [VYI9]		failed to induce T-cell responses	

Source: article PMC7833734 (Oncoimmunology, 2021)
